Experimental data from ChEMBL document CHEMBL1157848, “Derivatives of benzimidazole pharmacophore: synthesis, anticonvulsant, antidiabetic and DNA cleavage studies” (2010).
Active and inactive are the calls of the source. No cut-off for these calls is given here.

Legend:
[1] = test system: Rattus norvegicus; test: Anticonvulsant activity in Wistar albino rat assessed as time spent on tonic flexion phase at 70 mg/kg by MES test (RVb = 3.12 +/- 0.31 sec); format: functional
Procedure, shortened: (§1)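 Maximal electroshock (MES) convulsion model in rats. Duration in seconds of the flexion, extensor, clonus and stupor phases was recorded, along with recovery or death. The vehicle control was 1% w/w gum acacia and phenytoin was the reference. Data are mean ± SEM, with P < 0.05 taken as significant.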

[2] = test system: Nucleic Acid; test: Induction of Escherichia coli DNA cleavage at 25 mg after 2 hrs using ethidium bromide staining by agarose gel electrophoresis methos; format: nucleic-acid assay
Procedure, shortened: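 Genomic DNA came from E. coli grown 24 h at 37 °C in nutrient broth. It was extracted by SDS/EDTA lysis, phenol then chloroform–isoamyl alcohol, and ethanol precipitation, and dissolved in TAE. Samples were incubated with the DNA 2 h at 37 °C, mixed 1:1 with bromophenol blue, and run on agarose in TAE at 50 V alongside a DNA marker. Gels were ethidium bromide stained 10–15 min and cleavage judged visually.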

[3] = test system: Rattus norvegicus; test: Anticonvulsant activity in Wistar albino rat assessed as time spent on stupor phase at 70 mg/kg by MES test (RVb = 218.33 +/- 5.80 sec); format: functional; procedure, shortened: as §1
[4] = test system: Rattus norvegicus; test: Anticonvulsant activity in Wistar albino rat assessed as time spent on tonic extensor phase at 70 mg/kg by MES test (RVb = 11 +/- 0.57 sec); format: functional; procedure, shortened: as §1
[5] = test system: Rattus norvegicus; test: Anticonvulsant activity in Wistar albino rat assessed as time spent on clonic convulsions phase at 70 mg/kg by MES test (RVb = 16.80 +/- 2.50 sec); format: functional; procedure, shortened: as §1
[6] = test system: Rattus norvegicus; test: Anticonvulsant activity in Wistar albino rat assessed as time spent on tonic flexion phase at 20 mg/kg by MES test (RVb = 3.12 +/- 0.31 sec); format: functional; procedure, shortened: as §1
[7] = test system: Rattus norvegicus; test: Anticonvulsant activity in Wistar albino rat assessed as time spent on stupor phase at 20 mg/kg by MES test (RVb = 218.33 +/- 5.80 sec); format: functional; procedure, shortened: as §1
[8] = test system: Rattus norvegicus; test: Anticonvulsant activity in Wistar albino rat assessed as time spent on clonic convulsions phase at 20 mg/kg by MES test (RVb = 16.80 +/- 2.50 sec); format: functional; procedure, shortened: as §1
[9] = test system: Rattus norvegicus; test: Anticonvulsant activity in Wistar albino rat assessed as time spent on tonic extensor phase at 20 mg/kg by MES test (RVb = 11 +/- 0.57 sec); format: functional; procedure, shortened: as §1
[10] = test system: Rattus norvegicus; test: Anticonvulsant activity in Wistar albino rat assessed as time spent on tonic extensor phase at 60 mg/kg by MES test (RVb = 11 +/- 0.57 sec); format: functional; procedure, shortened: as §1
[11] = test system: Rattus norvegicus; test: Anticonvulsant activity in Wistar albino rat assessed as time spent on clonic convulsions phase at 60 mg/kg by MES test (RVb = 16.80 +/- 2.50 sec); format: functional; procedure, shortened: as §1
[12] = test system: Rattus norvegicus; test: Anticonvulsant activity in Wistar albino rat assessed as time spent on stupor phase at 60 mg/kg by MES test (RVb = 218.33 +/- 5.80 sec); format: functional; procedure, shortened: as §1
[13] = test system: Rattus norvegicus; test: Anticonvulsant activity in Wistar albino rat assessed as time spent on tonic flexion phase at 60 mg/kg by MES test (RVb = 3.12 +/- 0.31 sec); format: functional; procedure, shortened: as §1
[14] = test system: Rattus norvegicus; test: Antidiabetic activity in Wistar albino rat assessed as reduction of blood glucose level administered qd for 9 days measured after 30 mins last post dose by oral glucose tolerance test (RVb = 183.2 +/- 3.68 mg/dl); format: functional
[15] = test system: Rattus norvegicus; test: Antidiabetic activity in Wistar albino rat assessed as reduction of blood glucose level administered qd for 9 days by glucose oxidation method (RVb = […] +/- […] mg/dl); format: functional
[16] = test system: Rattus norvegicus; test: Antidiabetic activity in Wistar albino rat assessed as reduction of fasting blood glucose level administered qd for 9 days by oral glucose tolerance test (RVb = 83.33 +/- 1.54 mg/dl); format: functional
[17] = test system: Rattus norvegicus; test: Antidiabetic activity in Wistar albino rat assessed as reduction of blood glucose level administered qd for 9 days measured after 90 mins last post dose by oral glucose tolerance test (RVb = 135.7 +/- 2.9 mg/dl); format: functional
[18] = test system: Rattus norvegicus; test: Anticonvulsant activity in Wistar albino rat assessed as time spent on clonic convulsions phase at 75 mg/kg by MES test (RVb = 16.80 +/-2.50 sec); format: functional; procedure, shortened: as §1
[19] = test system: Rattus norvegicus; test: Anticonvulsant activity in Wistar albino rat assessed as time spent on tonic flexion phase at 75 mg/kg by MES test (RVb = 3.12 +/- 0.31 sec); format: functional; procedure, shortened: as §1
[20] = test system: Rattus norvegicus; test: Anticonvulsant activity in Wistar albino rat assessed as time spent on stupor phase at 75 mg/kg by MES test (RVb = 218.33 +/- 5.80 sec); format: functional; procedure, shortened: as §1
[21] = test system: Rattus norvegicus; test: Anticonvulsant activity in Wistar albino rat assessed as time spent on tonic extensor phase at 75 mg/kg by MES test (RVb = 11 +/- 0.57 sec); format: functional; procedure, shortened: as §1
[22] = test system: Rattus norvegicus; test: Anticonvulsant activity in Wistar albino rat assessed as time spent on stupor phase at 85 mg/kg by MES test (RVb = 218.33 +/- 5.80 sec); format: functional; procedure, shortened: as §1
[23] = test system: Rattus norvegicus; test: Anticonvulsant activity in Wistar albino rat assessed as time spent on clonic convulsions phase at 85 mg/kg by MES test (RVb = 16.80 +/- 2.50 sec); format: functional; procedure, shortened: as §1
[24] = test system: Rattus norvegicus; test: Anticonvulsant activity in Wistar albino rat assessed as time spent on tonic extensor phase at 85 mg/kg by MES test (RVb = 11 +/- 0.57 sec); format: functional; procedure, shortened: as §1
[25] = test system: Rattus norvegicus; test: Anticonvulsant activity in Wistar albino rat assessed as time spent on tonic flexion phase at 85 mg/kg by MES test (RVb = 3.12 +/- 0.31 sec); format: functional; procedure, shortened: as §1
[26] = test system: Rattus norvegicus; test: Anticonvulsant activity in Wistar albino rat assessed as time spent on tonic extensor phase at 80 mg/kg by MES test (RVb = 11 +/- 0.57 sec); format: functional; procedure, shortened: as §1
[27] = test system: Rattus norvegicus; test: Anticonvulsant activity in Wistar albino rat assessed as time spent on clonic convulsions phase at 80 mg/kg by MES test (RVb = 16.80 +/- 2.50 sec); format: functional; procedure, shortened: as §1
[28] = test system: Rattus norvegicus; test: Anticonvulsant activity in Wistar albino rat assessed as time spent on stupor phase at 80 mg/kg by MES test (RVb = 218.33 +/- 5.80 sec); format: functional; procedure, shortened: as §1
[29] = test system: Rattus norvegicus; test: Anticonvulsant activity in Wistar albino rat assessed as time spent on tonic flexion phase at 80 mg/kg by MES test (RVb = 3.12 +/- 0.31 sec); format: functional; procedure, shortened: as §1
[30] = test system: Rattus norvegicus; test: Anticonvulsant activity in Wistar albino rat assessed as time spent on clonic convulsions phase at 82 mg/kg by MES test (RVb = 16.80 +/- 2.50 sec); format: functional; procedure, shortened: as §1
[31] = test system: Rattus norvegicus; test: Anticonvulsant activity in Wistar albino rat assessed as time spent on stupor phase at 82 mg/kg by MES test (RVb = 218.33 +/- 5.80 sec); format: functional; procedure, shortened: as §1
[32] = test system: Rattus norvegicus; test: Anticonvulsant activity in Wistar albino rat assessed as time spent on tonic flexion phase at 82 mg/kg by MES test (RVb = 3.12 +/- 0.31 sec); format: functional; procedure, shortened: as §1
[33] = test system: Rattus norvegicus; test: Anticonvulsant activity in Wistar albino rat assessed as time spent on tonic extensor phase at 82 mg/kg by MES test; format: functional; procedure, shortened: as §1
[34] = test system: Rattus norvegicus; test: Anticonvulsant activity in Wistar albino rat assessed as time spent on tonic extensor phase at 65 mg/kg by MES test (RVb = 11 +/- 0.57 sec); format: functional; procedure, shortened: as §1
[35] = test system: Rattus norvegicus; test: Anticonvulsant activity in Wistar albino rat assessed as time spent on tonic flexion phase at 65 mg/kg by MES test (RVb = 3.12 +/- 0.31 sec); format: functional; procedure, shortened: as §1
[36] = test system: Rattus norvegicus; test: Anticonvulsant activity in Wistar albino rat assessed as time spent on stupor phase at 65 mg/kg by MES test (RVb = 218.33 +/- 5.80 sec); format: functional; procedure, shortened: as §1
[37] = test system: Rattus norvegicus; test: Anticonvulsant activity in Wistar albino rat assessed as time spent on clonic convulsions phase at 65 mg/kg by MES test (RVb = 16.80 +/- 2.50 sec); format: functional; procedure, shortened: as §1

O=C(CSc1nc2ccccc2[nH]1)NN1C(=O)CSC1c1ccc(O)cc1 (centres undefined)
Time [1]: 3.96 s | Activity [2]: Active | Time [3]: 202.1 s | Time [4]: 3.73 s | Time [5]: 1.02 s

O=C1NC(=O)C(c2ccccc2)(c2ccccc2)N1 [PHENYTOIN]
Time [6]: 2.87 s | Time [7]: 158.6 s | Time [8]: 4.9 s | Time [9]: 0 s

O=C(CSc1nc2ccccc2[nH]1)NN1C(=O)CSC1c1c(O)ccc2ccccc12 (centres undefined)
Time [10]: 3.98 s | Time [11]: 1.8 s | Time [12]: 172.5 s | Time [13]: 3.08 s

c1ccc(-c2nnc(CSc3nc4ccccc4[nH]3)o2)cc1
Activity [14]: 180.2 mg/dL | Activity [15]: 337.2 mg/dL | Activity [16]: 76.33 mg/dL | Activity [17]: 107.7 mg/dL | Activity [2]: inactive

Oc1cc(-c2nnc(CSc3nc4ccccc4[nH]3)o2)cc(O)c1O
Activity [14]: 174.2 mg/dL | Activity [15]: 386.4 mg/dL | Activity [16]: 73.33 mg/dL | Activity [17]: 110 mg/dL

Cc1ccc(C2SCC(=O)N2NC(=O)CSc2nc3ccccc3[nH]2)cc1 (centres undefined)
Time [1]: 3.12 s | Time [3]: 207.3 s | Time [4]: 11 s | Time [5]: 14.62 s

O=C1NC(=O)C(=O)C(=O)N1 [ALLOXAN]
Activity [15]: 339.8 mg/dL

O=C(CSc1nc2ccccc2[nH]1)NN1C(=O)CSC1c1ccc(Cl)cc1 (centres undefined)
Time [18]: 1.36 s | Time [19]: 4.56 s | Time [20]: 215.5 s | Time [21]: 12.1 s

O=[N+]([O-])c1ccc(-c2nnc(CSc3nc4ccccc4[nH]3)o2)cc1
Activity [14]: 154.5 mg/dL | Activity [15]: 158.7 mg/dL | Activity [16]: 78.33 mg/dL | Activity [17]: 110 mg/dL

Oc1ccc(-c2nnc(CSc3nc4ccccc4[nH]3)o2)cc1
Activity [14]: 167.5 mg/dL | Activity [15]: 166.2 mg/dL | Activity [16]: 80.83 mg/dL | Activity [17]: 125 mg/dL | Activity [2]: inactive

Nc1ccc(C2SCC(=O)N2NC(=O)CSc2nc3ccccc3[nH]2)cc1 (centres undefined)
Time [10]: 5.66 s | Time [11]: 15.4 s | Time [12]: 210.5 s | Time [13]: 3.15 s

COc1ccc(Cl)cc1C(=O)NCCc1ccc(S(=O)(=O)NC(=O)NC2CCCCC2)cc1 [GLYBURIDE]
Activity [14]: 176.8 mg/dL | Activity [15]: 139.2 mg/dL | Activity [17]: 105.7 mg/dL

COc1ccc(C2SCC(=O)N2NC(=O)CSc2nc3ccccc3[nH]2)cc1 (centres undefined)
Time [18]: 12.62 s | Time [19]: 3.02 s | Time [20]: 208 s | Time [21]: 9.5 s

Nc1ccc(-c2nnc(CSc3nc4ccccc4[nH]3)o2)cc1
Activity [14]: 155.5 mg/dL | Activity [15]: 335.5 mg/dL | Activity [16]: 80.85 mg/dL | Activity [17]: 106.5 mg/dL

Clc1ccc(-c2nnc(CSc3nc4ccccc4[nH]3)o2)cc1
Activity [14]: 173.2 mg/dL | Activity [15]: 386.7 mg/dL | Activity [16]: 74.83 mg/dL | Activity [17]: 120 mg/dL

O=C(CSc1nc2ccccc2[nH]1)NN1C(=O)CSC1c1ccccc1O (centres undefined)
Time [22]: 209.3 s | Time [23]: 15.62 s | Activity [2]: Active | Time [24]: 4.33 s | Time [25]: 3.14 s

O=[N+]([O-])c1ccc(-c2nnc(CSc3nc4ccccc4[nH]3)o2)c(Cl)c1
Activity [14]: 155.3 mg/dL | Activity [15]: 187.7 mg/dL | Activity [16]: 77.17 mg/dL | Activity [17]: 121.7 mg/dL

O=C(CSc1nc2ccccc2[nH]1)NN1C(=O)CSC1c1ccccc1 (centres undefined)
Time [26]: 9.2 s | Time [27]: 1.2 s | Time [28]: 192.5 s | Time [29]: 3.2 s

COc1cccc(C2SCC(=O)N2NC(=O)CSc2nc3ccccc3[nH]2)c1O (centres undefined)
Time [30]: 16.2 s | Time [31]: 213.8 s | Time [32]: 3.3 s | Time [33]: 4.21 s

c1cncc(-c2nnc(CSc3nc4ccccc4[nH]3)o2)c1
Activity [14]: 181.8 mg/dL | Activity [15]: 343.3 mg/dL | Activity [16]: 81.34 mg/dL | Activity [17]: 122.8 mg/dL

O=C(CSc1nc2ccccc2[nH]1)NN1C(=O)CSC1c1ccco1 (centres undefined)
Time [34]: 5.3 s | Time [35]: 4.2 s | Time [36]: 208.6 s | Time [37]: 1 s
